Where a SMILES comes first, the peptide text is derived from it. [ ]: non-standard residue; d: D form. The star is where a group is joined. Hyp = O=C(O)[C@@H]1C[C@@H](O)CN1; Boc = CC(C)(C)OC(=O)*; NHOH = ON*
Target: Neuraminidase (Influenza A virus, UniProt B4URF0)
Experiment: Inhibition of Influenza A virus type A H3N2 neuraminidase
Procedure, shortened: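 NA was taken from influenza A virus strains Yuefang 72-243 A and Jifang 90-15 A and prepared by the Laver method. The enzyme in 33 mmol/L MES (pH 3.5) was mixed with 4 mmol/L CaCl₂ and 20 µmol/L MUNANA (added solutions) and incubated for 10 min at 37 °C. The reaction was stopped with 14 mmol/L NaOH in 83% ethanol. Fluorescence was read at 360/450 nm with substrate blanks subtracted. IC50 came from percent inhibition versus concentration, with each point run in duplicate.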

Sequence of Neuraminidase (B4URF0 whole entry): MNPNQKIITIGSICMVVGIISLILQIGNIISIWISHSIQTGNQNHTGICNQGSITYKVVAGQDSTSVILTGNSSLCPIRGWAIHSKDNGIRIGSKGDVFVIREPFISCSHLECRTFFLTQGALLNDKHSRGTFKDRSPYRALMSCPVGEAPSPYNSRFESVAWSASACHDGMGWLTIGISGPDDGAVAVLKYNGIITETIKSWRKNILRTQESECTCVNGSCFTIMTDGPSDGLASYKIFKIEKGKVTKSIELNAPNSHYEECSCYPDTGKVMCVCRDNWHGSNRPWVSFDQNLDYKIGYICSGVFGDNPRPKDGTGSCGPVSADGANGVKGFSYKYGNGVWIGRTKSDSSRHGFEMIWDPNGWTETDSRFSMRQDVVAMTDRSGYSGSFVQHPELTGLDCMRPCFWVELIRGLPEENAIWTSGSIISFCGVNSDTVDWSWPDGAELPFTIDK

Row | Structure (SMILES) | IC50 (read-out: IC50) | IC50 (read-out: Log IC50 (converted))
1 | C[C@H](NC(=O)OC(C)(C)C)C(=O)N1C[C@@H](N)C[C@H]1C(=O)O | 15.8 µM | 53.7 µM
2 | C[C@H](NC(=O)OC(C)(C)C)C(=O)N1C[C@@H](N)C[C@H]1C(=O)NO | 12.6 µM | 40.7 µM
3 | CC[C@H](C)[C@H](NC(=O)OC(C)(C)C)C(=O)N1C[C@@H](N)C[C@H]1C(=O)O | 2.71 µM | 7.94 µM
4 | CSCC[C@H](NC(=O)OC(C)(C)C)C(=O)N1C[C@@H](N)C[C@H]1C(=O)O | 1.56 µM | 4.37 µM
5 | CC(C)C[C@H](NC(=O)OC(C)(C)C)C(=O)N1C[C@@H](N)C[C@H]1C(=O)NO | 6.13 µM | 17.4 µM
6 | O=C(NO)[C@@H]1C[C@@H](O)CN1C(=O)Cc1ccccc1Nc1c(Cl)cccc1Cl | 8.54 µM | 20 µM
7 | CC(C)[C@H](NC(=O)OC(C)(C)C)C(=O)N1C[C@@H](N)C[C@H]1C(=O)O | 4.29 µM | 13.2 µM
8 | COC(=O)[C@@H]1C[C@@H](N)CN1C(=O)[C@@H](N)CC(C)C | 48 µM | 191 µM
9 | CC(C)(C)OC(=O)N[C@@H](Cc1ccccc1)C(=O)N1C[C@@H](N)C[C@H]1C(=O)O | 2.4 µM | 6.46 µM
10 | CC[C@H](C)[C@H](NC(=O)OC(C)(C)C)C(=O)N1C[C@@H](N)C[C@H]1C(=O)NO | 2.1 µM | 5.89 µM
11 | O=C(O)[C@@H]1C[C@@H](O)CN1C(=O)Cc1ccccc1Nc1c(Cl)cccc1Cl | 19.8 µM | 49 µM
12 | CC(C)(C)OC(=O)N[C@@H](Cc1ccccc1)C(=O)N1C[C@@H](N)C[C@H]1C(=O)NO | 4.17 µM | 10.7 µM
13 | N[C@H]1C[C@@H](C(=O)O)N(C(=O)Cc2ccccc2Nc2c(Cl)cccc2Cl)C1 | 16.2 µM | 39.8 µM
14 | CC(=O)N1C[C@H](O)C[C@@H]1C(=O)O | 48.7 µM | 282 µM
15 | COC(=O)[C@@H]1C[C@H](N)CN1C(=O)[C@H](C)NC(=O)OC(C)(C)C | 83.7 µM | 269 µM
16 | N[C@H]1C[C@@H](C(=O)NO)N(C(=O)Cc2ccccc2Nc2c(Cl)cccc2Cl)C1 | 3.57 µM | 8.51 µM
17 | COC(=O)[C@@H]1C[C@@H](O)CN1C(=O)[C@H](C)NC(=O)OC(C)(C)C (Boc-Ala-[Hyp]-OMe) | 90.8 µM | 288 µM
18 | CC[C@H](C)[C@H](NC(=O)OC(C)(C)C)C(=O)N1C[C@H](O)C[C@H]1C(=O)NO (Boc-Ile-[Hyp]-{NHOH}) | 2.15 µM | 6.03 µM
19 | CC(C)C[C@H](NC(=O)OC(C)(C)C)C(=O)N1C[C@H](O)C[C@H]1C(=O)O (Boc-Leu-[Hyp]-OH) | 11.5 µM | 33.9 µM
20 | CC(C)C[C@H](NC(=O)OC(C)(C)C)C(=O)N1C[C@H](O)C[C@H]1C(=O)NO (Boc-Leu-[Hyp]-{NHOH}) | 3.87 µM | 11 µM
21 | CC(C)(C)OC(=O)N[C@@H](Cc1ccccc1)C(=O)N1C[C@H](O)C[C@H]1C(=O)O (Boc-Phe-[Hyp]-OH) | 2.85 µM | 7.59 µM
22 | CC(C)(C)OC(=O)N[C@@H](Cc1ccccc1)C(=O)N1C[C@H](O)C[C@H]1C(=O)NO (Boc-Phe-[Hyp]-{NHOH}) | 4.27 µM | 11 µM
23 | CC(C)[C@H](NC(=O)OC(C)(C)C)C(=O)N1C[C@H](O)C[C@H]1C(=O)O (Boc-Val-[Hyp]-OH) | 4.63 µM | 14.1 µM
24 | CC(C)[C@H](NC(=O)OC(C)(C)C)C(=O)N1C[C@H](O)C[C@H]1C(=O)NO (Boc-Val-[Hyp]-{NHOH}) | 6.09 µM | 17.8 µM
